According to the RNAGym collection of RNA variant scans (doi:10.1126/science.aae0568):
Variants at the floor of the assay were thinned out.

B1: tRNA (parent)
chain: GUUCCGUUGGCGUAAUGGUAACGCGUCUCCCUCCUAAGGAGAAGACUGCGGGUUCGAGUCCCGUACGGAACG

Variants of: B1
Experiment: yeast fitness relative to wild type (ratio to wild type); higher = fitter; tRNA-Arg(CCU), competitive growth, 37 C, YPD
How it was run: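 Variants of the tRNA-Arg(CCU) gene were chemically synthesised with a 3% per-site mutation rate across 69 sites and placed at the native genomic locus in Saccharomyces cerevisiae. Six parallel replicates of the pooled strains were competed in YPD at 37°C for 24 hours, and gene amplicons from the start and end populations were read by 100-nucleotide paired-end sequencing. Darwinian fitness relative to wild type was derived from changes in genotype frequencies. Genotypes required ≥ 100 starting reads, and estimates < 0.5 were set to 0.5.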

Row | Variant | yeast fitness
1 | GUUUCGUUGGCAUAAUGGUAACGCGUCUCCCUCCUAAGGAGAAGACUGCGGGUUCGAGUCCUGUACGGAACG | 0.73
2 | GUUUCGUUGGCGUAAUGGUAACGCAUCUCCCUCGUAAGGAGAAGACUGCGGUUUCGAGUCCCGUACGGAACG | ≤ 0.5
3 | GUUUCGUUGGCGUAAUGGUAACGCGUCUCCCUCCUAAGUAGAAGACUGCGGGUUCGAGUCCCGUACGGAACG | 0.834
4 | GUUUCGUUGGCCUAAUGGUAACGCGGCUCCCUCCUAAGGAGAAGACUGCGGGUUUGAGUCCCGUACGGCACG | 0.504
5 | GUUUCGUUGGCGUAAUGGUAACGCGUCUCCCUCCUAAGGAGAAAACUGCGGGUUCGAGUCCCGUACGGCACG | 0.568
6 | GUUUCGUUGGCAUAAUGGUGAUGCGUCUCCCUCCAAAGGAGAAGCCUGCGGGUUCGAGUCCCGUACGGAACG | ≤ 0.5
7 | GUUUCGUUGGCGUAAUGGUAACGCGUCUCCCUCCUAAGGAGAAGACUGCCCGUUCAAGUCCCGUACGGAACG | ≤ 0.5
8 | GUUUCGGUGGCGUAAUGGUAACGCGUCUCCCUCCUAAGGAGAAGACUGCGGGUUCCAGUGCCGUAUGGAACG | ≤ 0.5
9 | GUUUCGUUGGCGUAAUGGUAACGCGGCUCCCUCCUAAGGAGAAGACUGCGGGUUCGAGUCCGGUACGGAACG | ≤ 0.5
10 | GUUUCGUUGGCGUAAUGGUAACGCGUCUCCCUCCUAAGGAGAAGACUGCGGGUUCGAGUCCCGUACUGAACG | 0.782
11 | GUUUCGUUGGCGUAAUGGUAACGCGUCUCCCUCCUAAGGAGAAGACUGCGGGUUCGACUCCCGUACGGUACG | 0.785
12 | GUUUCGUUGGCCUAAUGGUAACGCGUCUCCCUCCUAAGGAGAAGACUGGGGGUUCGAGUCCCGUACGGAACG | 0.533
13 | GUUUCGUUGGCGAUAUGGUAACGCGUCUUCCUCCUAGGGAGAAGACUGCGGGUUCGAGCCCCGUACGCAACG | ≤ 0.5
14 | GUUUCGAUGGCGUAAUGGUAACGCGUCUCCCUCCUACGGCGAAGACUGCGAGUUAGAAUCCCGUACGGAACG | ≤ 0.5
15 | GUUUCGUUGGCGUAAUGGUAACGCGCCUCCCUCCUAAGGAGAAAACUGCGGAUUCGAGUCCCGUAUGGAACG | ≤ 0.5
16 | GUUUCGUUGGCAUAAUGGUAACGCGUCUCCAUCCUAAGGAGUAGACUGCGGGUUCGAGUCCCGUACGGAACG | ≤ 0.5
17 | GUUUCGUUGGCGUAAUGGUAACGCGCCUCCCUCCUCGGGAGAAGACUGCGGGUUCGAGUCCCGAACGGACCG | ≤ 0.5
18 | GUUUCGUUGGCGUAAUGGUAACGCGUCUCCCUCCUAAGCAGAAGAGUGGGGGUUCGAGUCCCGUACGGAACG | ≤ 0.5
19 | GUUUCGUUGGCGUAAUGGUAACCCGUCUCCCUCCUAAGGUGGAGACUGCGGGUUCGACUCCCGUACGGAACG | ≤ 0.5
20 | GUUUCGUUGGCGUAAUGAUAACCGGUCUCCCUCCUAAGGAGAAGAGUGCGGGUUCGAGUCCCGGACGGAACG | ≤ 0.5
21 | GUUUCGUUGGCGUAAUGGAAACGCGUCUCCCUCCUAAGGAGAACACUGCGGGGUCGAGUCCCGUACGGAACG | ≤ 0.5
22 | GUUUCGUUGGCGUAAUGGUAACGCGUCUCCCUCCUAAGGAGAAGACUGCGGAUUCGAGUCCCCUACGGAACG | 0.595
23 | GUUUCGUUGGCAUAAUGGCAACGCGACUCCCUCCUAAGGAGAAGACUGCGGGUUCGAGUCCCGUACGGAACG | ≤ 0.5
24 | GUUUCGCUGGCGUAAUGGUAACACGUCUCCCUCCUAAGGUGCAGACUGCGGGUUCGAGUACCGUACGGAACG | ≤ 0.5
25 | GUUUCGUUGCCGUAAUGGUAACGCGUCUCCCUCCUAAGGAGAAGACCGCGGGUUCGAGACCCGUACGGUACG | ≤ 0.5

Row | Variant | yeast fitness
26 | GUUUCGUUGAGGUAAUGGUGACGCGUGUCCCUCCUAAGGAGAAGACUGCGGGUUCGAGUCCCGUGCGGAACG | ≤ 0.5
27 | GUUUCGUUGGCGUAAUGGUAACGCGUCUCCCUCCUAAGGAAAAGACUGCGGGUUCGAGUCCCGUACGGAACG | 1.02
28 | GUUUCGUAGGCGUAAUGGUAACGCGUCUCCCGCCAAAGGAGAAGACUGCGGGUUCGAGUCCUGUACGGCACG | ≤ 0.5
29 | GUUUCGUAGGCGUAAUGGUAACGCGUCUCCCUCCUAAGGAGAAGACUACGGGUUUGAGUCCCGUACGGAACG | ≤ 0.5
30 | GUUUCGUUGGCGUAAUGGUAACGCGACUCCCUCCUAAGGAGAAGCCUGCGGGUUCGAGUCCCGUACGGAACG | 0.53
31 | GUUUCGUUGGCGUAAUGCUAACGCGUCUCCUUCCUAAGGAGAAGACUGCGGGUUCGAGUCCCGUACGGAACG | ≤ 0.5
32 | GUUUCGUUGGCAUAAUGGUAACGCGUCUCCCUCCUAAGGAGAAGACUGCGGGUUCGAGUCCCGUACGGAACG | 1.11
33 | GUUUCGUAGGCGCAAUGGUAACGCGUCUCCCUCCCAAGGAGAAGAAUGCGGGUUCGAGUCCCGUACGGAACG | ≤ 0.5
34 | GUUUCGUUGGCGUAAUAGGAGCGCGUCUCCCUCCUAAGGAGAGGACUGCGGGUUCGAGUCCCGUACGGAACG | 0.554
35 | GUUUCGUUGGCGUAAUGGCAACGCGUCUCCCUCCUAUGGAGAAGACUGCGGGUUCGAGUCCAGUACGGAACG | ≤ 0.5
36 | GUUUCGUUGGCCUAAUGGUGACGCGUCUCCCUCCUAAGGAGAAGACAGUGGGUUCGUGUCACGUACGAAACG | ≤ 0.5
37 | GUUUCGAUGGCGUAAUGGUAACGCGUCUCCCUCCUAAGGAGAAGACUGCGGGUUCGAGUCCCGUACGGAACG | 0.743
38 | GUUUCGUUGACGUAAUGGUAACGCGUCACCCUCCUAAGGAGAAGACUGCGGGUUCGAGUCCCGUACGGAUCG | ≤ 0.5
39 | GUUUCGUCGGCGUAAUCGUAACGCGUCUCCCUCCUAAGGAGAAGACUGAGGGUUCGAGUCCCGUACGGAACG | ≤ 0.5
40 | GUUUCGUUGGCGUAAUGGUAACGCGUCUCCCUCCUAAGGAGAAGACUGCGGGUUCAAGUCCCGUACGGAACG | 0.934
41 | GUUUCGUUGGCGUAAUAGUAACGCGUCUCCCUCCUAAGGAGAAGACUGCGGGUUCGUGUCCCGUACGGAACG | ≤ 0.5
42 | GUUUCGUUGGCGUAAUGGUAACGCAUCUCCCUCCUAAGGAGAAGACUGCGGGUUCGUGACCCGUACGGAACG | ≤ 0.5
43 | GUUUCGUAGGCGUAAUGGUAACGCCUCUCCCUCCUAAGGAGAUGACUGCGGGUUCGAGUGCCGUACGGAACG | ≤ 0.5
44 | GUUUCGUUGCCGUAAUGGUAACGCGUCUCCCUCCUAAGGAGAAGACUCCGGGUUCGAGUCCAGUACGGAACG | ≤ 0.5
45 | GUUUCGUUGGCAUAAUGGUAACGCGUCUCCCUCCUAAGGAGAAGACUGCGGGUUCGAGUCCCGUACAGAACG | 0.674
46 | GUUUCGUUGGCGUAAUGCUAACGCGUCUCCCUCCUAAGGAGAAGACUGCGGGUUCGCGUCCCGUACGGAACG | 0.639
47 | GUUUCGUAGGCGUAAUGGUAACGCGUCUCCCUUCUUAGGAGAAGACUGCGGGUUCGAGUCCCGUCCGGAACG | ≤ 0.5
48 | GUUUCGUUGGCGUAAUGGUAACCCGUCUCGCUCCUAAGGAGAAGACUGCGGGUUCGAGUCCCGUACGGAACG | ≤ 0.5
49 | GUUUCGUUGGCGUAAUGGCAACGCGUCUCCCUCCUGAGAAGAAGACUGCGGGUUCGAGUCCCGUACAGAACG | ≤ 0.5
50 | GUUUCGUUGGCGUAAUGGUAACCCGUCUCCCUCCUCAGGAGAAGACUGCGGGUUCGAGUCCCGUAUGGAACG | ≤ 0.5

Row | Variant | yeast fitness
51 | GUUUCGUUGACGUAAUGGUAACGCGUCACCCUCCUAAGGAGAAGACUGCGGGUUCGAGUCCCGUACGGAACG | ≤ 0.5
52 | GUUUCGUUGGCAUAAUGGUGAUGCGUCUCCCUCCUAAGGAGAAGACUGCGGGUUCGAGUCCCGUACGGAACG | 0.532
53 | GUUUCGUUGGCGUAAAGGUAACGCGUCUCCCUCCUAAGGCGAAGACUGCGGGUUUGAGUCACGUAAGGAACG | 0.528
54 | GUUUCGUUGGCGUAAUGGUAACCCGUCUCCCUCCUAAGGAGAAGACUGCGAGUUCGAGUCCCGUACGGGACG | 0.586
55 | GUUUCGAUGGCGUAAUGGUAACGCGUCUCCCUCCUACGGAGAAGACUGCGGGUUCGAGUCCCGUACGGAACG | ≤ 0.5
56 | GUUUCGUUGGCGUAAUGGAAACGCGUCUCGCUCCUCAGGAGAAGACCGCGGGUUCGAGUCCCGUACGGAACG | ≤ 0.5
57 | GUUUCGUUGGCAUAAAGGUAACGCGUCUCCCUCCUAAGGAGAAGACUGCGAGUACGAGUCCCGUACGGAACG | ≤ 0.5
58 | GUUUCGUUGGCGUAAAGGUAACGCGUCUCCCUCCUAAGGAGAAGACUGCGGGUUCGAGUCUCGUACGGAACG | 0.708
59 | GUUUCGAUGGCGUAAUGGUAACGCGUCUCCCUCCUAAGCAGAAGACUGCGGGUUCGAGUCCCGUACGGAACG | ≤ 0.5
60 | GUUUCGUUGGCGUAAUGGUAACGCGGCUCCCUCCUAAGGAGAAGACUGCGGGUUCGAGUCCCGUACGGAACG | 0.912
61 | GUUUCGUCGGCGUAAUGGUAACGCGUCUCCCUCCUGAGGCGAACACUGCGGGUUCGAGUCCCGUACGGAACG | ≤ 0.5
62 | GUUUCGUUGGCGUAAUGGUAACCCGUCUCCCUCCUCAGGAGAAGACUGCGGGUUCGAGUCCCGUACGGAACG | 0.597
63 | GUUUCGUUGGCGAUAUGGUAACGCGUCUUCCUCCUAGGGAGAAGACUGCGGGUUCGAGUCCCGUACGGAACG | 0.581
64 | GUUUCGUUGGCGUAAGGGUAACGCGUCUCCCUCCUAAGGAGAAGACUGCGGGUUCGAGUCCCGUAGGGAACG | ≤ 0.5
65 | GUUUCGUUGGCGCAAUGGUAACGCGUCUCCCUUCUAAGGAGAAGACUGCGGGUUCGAGUCCCGUGCGGAACG | 0.617
66 | GUUUCGUGGGCGUAAUGGUGACGCGUCUCCCUCCUAAGGAGAAGACGGCGGGUUCGGGUCCCGUACGGAACG | ≤ 0.5
67 | GUUUCGUUGCCGUCAUGGUAACGCGUGUCCCUCCUAAGGAGAAGACUGCGGGUUCGAGUCCCGUACGGAACG | 0.546
68 | GUUUCGUUGGCGUAAAGGUUACGCGUCUCCCUCCCAAGCAGCAGACUGCGGGUUGGAGUCCCGUACGGAGCG | ≤ 0.5
69 | GUUUCGUUGGCGUAACGGUAACGCGUCUCCCUCCUUAGGAGAAGACUGUGGGUUCGACUCCCGUAUGGAACG | ≤ 0.5
70 | GUUUCGGUGGCGUAAUGGUAACGCGUCUCCCUCGUAAGGAGAAGACUGCGAGUUCGAGUCCCGUACGGAACG | ≤ 0.5
71 | GUUUCGUUGGCAUAAUGGUAACGCGUCUCCCUCCUAAGCAGAAAACUGCGGGUUCGUGUCCCGUACGGAACG | ≤ 0.5
72 | GUUUCGUUGGCGUAAUCGUAACGCGUCUCCCUCCUAAGGAGAAGACUGAGGGUUCGAGUCCCGUACGGAACG | 0.55
73 | GUUUCGUUGGCGUAAUGGUAACGCAUCUCCCUCCUAAGGAGAAGACUGCGGGUUCGAGUCCCGUACCGAACG | 0.58
74 | GUUUCGUUGGCGUAAUCGUAACGCGUCUCCCUCCUAAGGAGAAGACUGGCGGUUCGAGUCCCGUACGGAACG | 0.652
75 | GUUUCGUUGGCGUAAUAGUAACGCGUCUCCCUCCUAAGGAGAAGACUGCGGGUUCGAGUCCCGUACGGAACG | 0.973
